Measured values taken from ChEMBL document CHEMBL1255242, “Concentrations of dapivirine in the rhesus macaque and rabbit following once daily intravaginal administration of a gel formulation of [14C]dapivirine for 7 days” (Antimicrob Agents Chemother, 2008).

What was measured:
[1] = Drug level in rabbit vaginal tissue at 0.5 ml/day administered intravaginally for 7 days measured 1 hr after final dose by […]; type: ADME, Oryctolagus cuniculus, Vagina; details: read-out: Drug uptake
Summary of the method: (§1)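 Six female rabbits received 0.5 ml/day of [14C]dapivirine gel (nominal 0.09 mg/ml, 15 μCi/ml) intravaginally once daily for 7 days by feeding tube inserted about 6 cm, with a collar for about 8 h. Two rabbits per time point were killed at 1, 8 and 24 h after the final dose. PBS-rinsed vaginal wall and ectocervix were homogenized in 2:1 H2O-ACN and extracted with t-butylmethylether. A single LC-MS/MS run was used (0.250–250 ng/g; 10-point weighted quadratic calibration).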

[2] = Drug level in rabbit cervical tissue at 0.5 ml/day administered intravaginally for 7 days measured 24 hrs after final dose by […]; type: ADME, Oryctolagus cuniculus; details: read-out: Drug uptake; summary of the method: as §1
[3] = tested on: Plasma; assay: Drug level in rhesus monkey plasma at 1 ml/day administered intravaginally for 7 days by LC-MS/MS analysis; type: ADME, cell-free, Macaca mulatta; details: other, 168 h, in the assay text read “liquid scintillation counting” for “LC-MS/MS analysis”
[4] = Drug level in rhesus monkey vaginal tissue at 1 ml/day administered intravaginally 7 days measured 1 hr after final dose by LC-MS/MS analysis; type: ADME, Macaca mulatta, Vagina; details: read-out: Drug uptake
Summary of the method: (§2)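 Nine female macaques were sedated with ketamine (5–20 mg/kg) and given 1 ml/day of [14C]dapivirine gel (nominal 0.09 mg/ml, 15 μCi/ml) intravaginally once daily for 7 days. Three animals per time point were killed (iv pentobarbital, 65 mg/kg) at 1, 24 and 48 h after the final dose. Vaginal wall, ectocervix, and inguinal and iliac lymph nodes were assayed by LC-MS/MS (0.250–250 ng/g). Values below LLOQ were set to 0 for means.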

[5] = Drug level in rhesus monkey vaginal tissue at 1 ml/day administered intravaginally for 7 days measured 24 hrs after final dose by LC-MS/MS analysis; type: ADME, Macaca mulatta, Vagina; details: read-out: Drug uptake; summary of the method: as §2
[6] = Drug level in rhesus monkey vaginal tissue at 1 ml/day administered intravaginally for 7 days measured 48 hrs after final dose by LC-MS/MS analysis; type: ADME, Macaca mulatta, Vagina; details: read-out: Drug uptake; summary of the method: as §2
[7] = Drug level in rhesus monkey cervical tissue at 1 ml/day administered intravaginally for 7 days measured 1 hr after final dose by LC-MS/MS analysis; type: ADME, Macaca mulatta; details: read-out: Drug uptake; summary of the method: as §2
[8] = Drug level in rhesus monkey cervical tissue at 1 ml/day administered intravaginally for 7 days measured 24 hrs after final dose by LC-MS/MS analysis; type: ADME, Macaca mulatta; details: read-out: Drug uptake; summary of the method: as §2
[9] = Drug level in rhesus monkey cervical tissue at 1 ml/day administered intravaginally for 7 days measured 48 hrs after final dose by LC-MS/MS analysis; type: ADME, Macaca mulatta; details: read-out: Drug uptake; summary of the method: as §2
[10] = Drug level in rhesus monkey inguinal lymph node at 1 ml/day administered intravaginally for 7 days measured 1 hr after final dose by LC-MS/MS analysis; type: ADME, tissue-based, Macaca mulatta; details: read-out: Drug uptake; summary of the method: as §2
[11] = Drug level in rhesus monkey inguinal lymph node at 1 ml/day administered intravaginally for 7 days measured 24 hrs after final dose by LC-MS/MS analysis; type: ADME, tissue-based, Macaca mulatta; details: read-out: Drug uptake; summary of the method: as §2
[12] = Drug level in rhesus monkey inguinal lymph node at 1 ml/day administered intravaginally for 7 days measured 48 hrs after final dose by LC-MS/MS analysis; type: ADME, tissue-based, Macaca mulatta; details: read-out: Drug uptake; summary of the method: as §2
[13] = Drug level in rhesus monkey ileac lymph node at 1 ml/day administered intravaginally for 7 days measured 1 hr after final dose by LC-MS/MS analysis; type: ADME, tissue-based, Macaca mulatta; details: read-out: Drug uptake; summary of the method: as §2
[14] = Drug level in rhesus monkey ileac lymph node at 1 ml/day administered intravaginally for 7 days measured 24 hrs after final dose by LC-MS/MS analysis; type: ADME, tissue-based, Macaca mulatta; details: read-out: Drug uptake; summary of the method: as §2
[15] = Drug level in rhesus monkey ileac lymph node at 1 ml/day administered intravaginally for 7 days measured 48 hrs after final dose by LC-MS/MS analysis; type: ADME, tissue-based, Macaca mulatta; details: read-out: Drug uptake; summary of the method: as §2
[16] = tested on: Plasma; assay: Drug level in rabbit plasma at 0.5 ml/day administered intravaginally for 7 days by liquid scintillation counting; details: other, 168 h

Cc1cc(C)c(Nc2ccnc(Nc3ccc([14C]#N)cc3)n2)c(C)c1 [[14C]DAPIVIRINE]
concentration at 1 h [1]: > 3000 ng/g | concentration at 24 h [2]: ≥ 2.5 ng/g | Drug uptake [3]: <= 83 dpm/ml | concentration at 1 h [4]: 4260 ng/g | concentration at 24 h [5]: 1160 ng/g | concentration at 48 h [6]: 515 ng/g | concentration at 1 h [7]: 2400 ng/g | concentration at 24 h [8]: 271 ng/g | concentration at 48 h [9]: 81 ng/g | concentration at 1 h [10]: 10.6 ng/g | concentration at 24 h [11]: 1.77 ng/g | concentration at 48 h [12]: 0.48 ng/g | concentration at 1 h [13]: 14.9 ng/g | concentration at 24 h [14]: 11.6 ng/g | concentration at 48 h [15]: 1.16 ng/g | Drug uptake [16]: 246 dpm/ml
